Assay results published in ChEMBL document CHEMBL4261642, “Design, synthesis, and ex vivo evaluation of a selective inhibitor for retinaldehyde dehydrogenase enzymes” (Bioorg Med Chem, 2018).

What was measured:
[1] = target: T1, Retinal dehydrogenase 2 (Gallus gallus) (UniProt O93344); test: Inhibition of chick RALDH2 expressed in doxycycline-inducible HEK293 cells assessed as inhibition of ATRA synthesis at 0.5 uM after 24 hrs in presence of […]
T1 sequence (whole entry): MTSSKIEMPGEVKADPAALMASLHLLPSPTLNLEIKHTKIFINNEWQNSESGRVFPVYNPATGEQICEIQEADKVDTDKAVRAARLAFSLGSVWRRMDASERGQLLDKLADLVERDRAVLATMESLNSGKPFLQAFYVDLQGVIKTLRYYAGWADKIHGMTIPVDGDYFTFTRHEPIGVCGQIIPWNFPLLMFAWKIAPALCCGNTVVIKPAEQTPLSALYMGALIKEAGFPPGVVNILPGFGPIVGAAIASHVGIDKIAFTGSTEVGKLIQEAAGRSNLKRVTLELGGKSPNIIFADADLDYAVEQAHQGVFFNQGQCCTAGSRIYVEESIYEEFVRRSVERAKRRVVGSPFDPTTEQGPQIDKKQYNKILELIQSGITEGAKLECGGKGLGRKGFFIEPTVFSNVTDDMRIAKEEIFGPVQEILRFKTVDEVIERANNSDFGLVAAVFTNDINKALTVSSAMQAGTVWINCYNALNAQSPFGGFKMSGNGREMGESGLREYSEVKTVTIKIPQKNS

[2] = target: T2, Retinal dehydrogenase 2 (Gallus gallus, UniProt O93344); test: Inhibition of chick RALDH2 expressed in doxycycline-inducible HEK293 cells assessed as inhibition of ATRA synthesis after 24 hrs in presence of […]; assay type: cell-based
T2 sequence (O93344 whole entry): T1 sequence (whole entry)

[3] = Inhibition of N-terminal His6-tagged recombinant chick RALDH3 expressed in Escherichia coli BL21(DE3) cells using RAL as substrate measured after 30 mins in presence of NADH by Morrison's plot analysis; set-up: species or system Gallus gallus
Outline: (§1)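 Ki obtained by fitting the Morrison tight-binding equation to the 20-min pre-incubation retinaldehyde/NADH fluorescence inhibition data. Inputs were enzyme concentration (RALDH1 0.358, RALDH2 0.091, RALDH3 0.355, hRALDH2 0.176 μM), substrate concentration and Km. Triplicates from 3–5 independent experiments.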

[4] = target: T1, Retinal dehydrogenase 2 (Gallus gallus); test: Inhibition of chick RALDH2 expressed in doxycycline-inducible HEK293 cells assessed as inhibition of ATRA synthesis at 2 uM after 24 hrs in presence of ATRA and NAD+; assay type: cell-based
[5] = target: T3, Aldehyde dehydrogenase 1A1 (Gallus gallus, UniProt P27463); test: Inhibition of N-terminal His6-tagged recombinant chick RALDH1 expressed in Escherichia coli BL21(DE3) cells using RAL as substrate measured after 30 mins in presence of NADH by Morrison's plot analysis
T3 sequence (P27463 whole entry): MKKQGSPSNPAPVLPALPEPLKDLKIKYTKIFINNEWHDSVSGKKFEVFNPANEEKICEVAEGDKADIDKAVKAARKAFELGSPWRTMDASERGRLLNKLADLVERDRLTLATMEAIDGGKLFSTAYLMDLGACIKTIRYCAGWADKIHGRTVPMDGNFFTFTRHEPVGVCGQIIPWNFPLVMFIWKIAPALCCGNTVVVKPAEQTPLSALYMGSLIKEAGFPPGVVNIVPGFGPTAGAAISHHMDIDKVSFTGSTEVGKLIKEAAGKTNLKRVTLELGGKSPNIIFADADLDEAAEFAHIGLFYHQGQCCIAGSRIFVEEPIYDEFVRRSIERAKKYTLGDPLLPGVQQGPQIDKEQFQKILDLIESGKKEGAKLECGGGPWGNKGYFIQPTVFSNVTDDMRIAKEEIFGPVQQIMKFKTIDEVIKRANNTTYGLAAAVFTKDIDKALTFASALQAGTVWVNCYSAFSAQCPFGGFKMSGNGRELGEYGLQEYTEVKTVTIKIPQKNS
Outline: as §1

inhibition [1]: 47%
IC50 [2]: 0.187 µM
inhibition [4]: 93%
Ki [5]: 0.194 µM
SMILES: CC1=C(/C=C/C(C)=C/C=C/C(C)=C/C(=O)C(Cl)Cl)C(C)(C)CCC1
Ki [3]: 0.00674 µM
